Bioassay records deposited in PubChem BioAssay by The Scripps Research Institute Molecular Screening Center.
In the library only some 1.9% were active in any assay of this set; here they are far more common.
PLCg1 inh: blocks human PLC-gamma1 enzyme activity. P19174. purified PLC-gamma1, fluorogenic substrate, fluorescence. inhibition, % at 12.2 µM. hit rate 0.84% among 370,000. AID 720700; in the data active = inhibition above about 9.5%
PLCb3 inh: PLC-beta3 (human) inhibition, primary screen. Purified PLC-beta3, fluorogenic substrate, fluorescence. inhibition, % at 12.2 µM. hit rate 0.18% among 370,000. AID 720704; in the data active = inhibition above about 11%;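 also: 0% = median of compound wells on plate and 100% = full blocker control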
HGIII-sPLA2 inh: Blocks human group III sPLA2 activity. Q9NZ20. QFRET BODIPY PC-A2 liposome hydrolysis, fluorescence. inhibition, % at 12.2 µM. hit rate 0.56% among 370,000;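 active = inhibition above mean plus 3 SD of compounds lying within the high and low control bounds, cut at about 19% in these data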;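 also: 0% = median of test compound wells and 100% = no enzyme DMSO wells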
Target sequence (Q9NZ20 whole entry, looked up): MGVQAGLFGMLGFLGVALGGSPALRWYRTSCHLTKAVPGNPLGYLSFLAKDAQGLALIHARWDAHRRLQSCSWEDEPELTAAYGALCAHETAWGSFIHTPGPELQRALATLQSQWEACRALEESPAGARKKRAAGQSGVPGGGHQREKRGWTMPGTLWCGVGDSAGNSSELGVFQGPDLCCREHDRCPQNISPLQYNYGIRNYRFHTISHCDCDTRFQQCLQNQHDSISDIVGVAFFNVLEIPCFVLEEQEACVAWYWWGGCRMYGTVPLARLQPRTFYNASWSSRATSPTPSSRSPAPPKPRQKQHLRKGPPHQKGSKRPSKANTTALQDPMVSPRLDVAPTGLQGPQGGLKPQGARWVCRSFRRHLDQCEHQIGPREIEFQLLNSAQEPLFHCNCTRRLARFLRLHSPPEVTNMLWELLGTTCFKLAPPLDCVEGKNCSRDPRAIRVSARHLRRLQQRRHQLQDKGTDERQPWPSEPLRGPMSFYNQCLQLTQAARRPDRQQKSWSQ
TbMetRS inhib: blocks T. brucei methionyl-tRNA synthetase activity; purified T. brucei MetRS, ATP depletion, Kinase-Glo luminescence; inhibition, % at 11.9 µM; hit rate 0.4% among 360,000;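 active = inhibition above a per-plate cutoff of the control wells' mean inhibition plus 3 SD, cut at about 5.5% in these data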;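 also: 0% = DMSO wells median and 100% = median of wells with control inhibitor compound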
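Measured by: Kinase-Glo luciferase luminescence reporting remaining unconsumed ATP. Material: purified T. brucei MetRS enzyme. Doses: 11.9 µM compound single dose, 0.9% DMSO. Medium: HEPES buffer containing pyrophosphatase, BSA, spermine, DTT. Times: 15 min preincubation, 2 h reaction, all 25 °C. Reagent: methionine, ATP and bulk E. coli tRNA.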
An asterisk follows results filed as active; · = not tested or not shown.

SMILES	PLCg1 inh	PLCb3 inh	HGIII-sPLA2 inh	TbMetRS inhib
O=C(COc1ccccc1Br)N1CCN(C(=O)c2cccs2)CC1	13.6*	-3.8	-2.4	-0.5
CCC(c1nnnn1Cc1cccs1)N1CCN(c2nc3ccccc3s2)CC1 (stereo not given)	-1.3	-0.2	-19.2	-0.4
C[C@H]1C=C(C(=O)NCc2nc3ccccc3[nH]2)O[C@@H](OCc2ccc(CO)cc2)C1	1.4	2.0	-1.2	23.9*
O=C(Nc1nncs1)C12CC3CC(CC(C3)C1)C2	7.2	-0.5	3.0	-0.2
COC(=O)c1cc(-c2ccc(C(C)(C)C)cc2)c(=O)n2c1CCC2	-6.3	-6.6	1.6	·
CCCCCn1nnnc1C1(C)CN(S(C)(=O)=O)CC(=O)N1Cc1ccco1 (stereo not given)	-0.9	1.8	-3.4	·
CC(=O)N(Cc1ccccc1)c1ccc(C(=O)O)cc1	9.7*	8.4	11.2	-0.4
O=C1CC(c2ccc3c(c2)OCO3)N=C2N(Cc3ccc4c(c3)OCO4)C/C(=C/c3ccccc3)N12 (stereo not given)	-4.5	-2.5	-10.6	·
COc1ccccc1C(=O)NNC(=O)c1ccccc1Br	0.6	-6.2	4.3	-0.8
COc1ccc(OCC2CN(C3CCCC3)S(=O)(=O)CCO2)cc1 (stereo not given)	2.5	1.1	5.0	·
O=C(CNc1cc(S(=O)(=O)N2CCOCC2)ccc1NCC1CCCO1)Nc1ccc(F)c(F)c1 (stereo not given)	-1.2	-9.1	-0.5	8.5*
C=CCC[C@H](Cc1ccc(F)cc1)C(=O)OC[C@H](Cc1c[nH]c2ccccc12)NC(=O)[C@@H](CC=C)CC(=O)NCCO	12.3*	2.5	-81.8	-0.1
Cn1nc([N+](=O)[O-])nc1S(C)(=O)=O	47.3*	3.2	3.8	0.6
COc1ccc(-c2csc(=Nc3ccccc3)n2CCO)cc1	5.1	7.5	-6.6	0.1
c1cc2c(cc1Cn1cnnn1)OCO2	-4.8	-0.3	-2.3	-0.3
O=C(N/N=C/c1c[nH]c2ccccc12)c1[nH]c2ccc(Br)cc2c1-c1ccccc1	-318.8	-446.8	22.0*	-0.1
O=c1cc[nH]c2cccc(Cc3ccccc3)c12	-0.5	1.1	5.6	20.9*
CCCCn1nnnc1C(c1ccccc1)N1CCN(c2ccc(C)cc2)CC1 (stereo not given)	-2.4	11.1*	-0.5	0.3
C[C@H](CO)N1C[C@H](C)[C@@H](CN(C)C(=O)Nc2ccc(C(C)(C)C)cc2)OCc2cn(nn2)CCCC1=O	0.2	1.7	0.9	·
O=c1c2ccccc2nnn1CSc1ccccc1F	0.3	4.2	-7.7	2.1
COc1ccc2nc(NC(=S)N(C)C)sc2c1	15.5*	9.3	3.2	-0.4
C/C(C/C(C)=C1/SC(=S)NC1=O)=C1\SC(=S)NC1=O	72.9*	-3.4	-7.2	1.6
COC(=O)C(C(=O)OC)C1C=CCN(C(C)=O)C1 (stereo not given)	28.8*	0.1	-4.8	-0.2
O=C(C(=Cc1ccc(O)cc1)c1ccccc1)c1ccccc1	11.1*	1.1	-27.2	-0.2
Cc1cnc(NC(=O)CSc2ccccc2)s1	7.4	3.5	1.4	-0.4
SMILES	PLCg1 inh	PLCb3 inh	HGIII-sPLA2 inh	TbMetRS inhib
O=C(Nc1ccc(Cl)cc1Cl)OC1CCC12CCC(c1ccccc1)CC2 (stereo not given)	3.8	-7.5	9.8	·
CS(=O)(=O)N1C[C@]2(c3ccccc3)CC1Cc1ccccc12	1.7	3.2	3.7	·
COC(=O)C[C@@H]1CC[C@H]2[C@@H](COc3ccc(NC(=O)Nc4ccc(C)cc4)cc3C(=O)N2C)O1	5.6	5.1	-2.0	·
CCCC(=O)N1CCC[C@]2(CC[C@@H](CCC(=O)OCC)O2)C1	-2.4	-0.2	5.2	·
Clc1ccc(CN2CCC(Cc3ccccc3)CC2)cc1	10.8*	5.9	-5.5	-1.6
NC(=O)CC[C@@H]1NC(=O)[C@H](CO)NC(=O)c2cc([N+](=O)[O-])cc(I)c2OCC[C@@H](C(N)=O)NC1=O	14.3*	9.5	9.0	-0.1
O=C(Nn1cnnc1)c1ccc([N+](=O)[O-])cc1Cl	3.1	-4.4	20.8*	0.1
Cc1ccccc1C(=O)N[C@@H](Cc1cccnc1)C(=O)N1CCC[C@H]1C(=O)NC1CCCC1	-1.3	1.7	3.8	·
O=C1[C@@H]2Cc3c([nH]c4ccccc34)C(c3ccc(Cl)cc3)N2C(=O)CN1CCO (stereo not given in full)	-3.6	-9.3	-15.6	6.0*
CC(=O)Oc1ccc(/C=C2/C(=O)N(c3ccccc3)N=C2C)cc1	30.8*	1.5	10.4	3.4
Cc1nc2c(=O)[nH]c(=S)n(C)c2nc1C	5.7	3.7	20.6*	0.0
COc1ccc(C(C(=O)N(C)C2CCCC2)N(Cc2ccc(F)cc2)C(=O)c2sccc2Cl)cc1OC (stereo not given)	-1.9	1.7	-1.9	·
COc1ccccc1NC(=O)Nc1nc(C(N)CCc2ccccc2)cs1 (stereo not given)	11.4*	10.2	3.2	-0.3
C[C@H](O)[C@@H]1CN2CCc3c([nH]c4c(-c5ccc6c(c5)OCO6)cccc34)[C@@H]2C[C@@H]1N(C)C(=S)NCCc1ccccc1	-17.1	-22.8	1.8	·
Cc1[nH]c2ccc(Br)cc2c(=O)c1CN1CCOCC1	5.5	3.5	2.8	35.4*
CC(C)C[C@H](NC1(C(=O)NC2CCCCC2)CCN(C(=O)OC(C)(C)C)CC1)C(=O)NCCc1c[nH]c2ccccc12	1.3	2.2	-78.1	·
COC(=O)C1=C(C)N(Cc2cccc(C(F)(F)F)c2)C(=NCc2cc(OC)c(OC)c(OC)c2)NC1c1cccc(Cl)c1 (stereo not given)	-4.3	-3.9	-8.7	·
O=C(Nc1ccc(S(=O)(=O)NCc2cccnc2)cc1)c1ccccc1Cl	6.6	5.4	-2.6	-0.2
CC(C)(N[C@@H](Cc1ccccc1)C(=O)NCCc1c[nH]c2ccccc12)C(=O)NC1CCCCC1	3.0	2.3	-83.5	·
CC(C)(C)OC(=O)N[C@H]1C=C[C@@H](CC(=O)OCC(F)(F)F)C1	5.1	-10.4	-0.7	·
COc1ccc(C=NNC(=S)Nc2ccc(F)cc2)cc1OC	-0.3	-1.9	22.6*	-0.5
COc1ccc(C2CC(=O)C(c3ccc(C(C)=O)cc3)=CN2Cc2ccccc2)cc1 (stereo not given)	-288.3	-393.8	-2.2	·
C=CC[C@@H](CC(=O)N(CCO)Cc1ccccc1)C(=O)NC[C@@H](OC(=O)[C@@H](CC=C)Cc1ccc(F)cc1)c1ccccc1	10.2*	2.9	-29.1	-0.3
COc1ccc(/C=C2\SC(=O)N(CC(=O)NNC(=O)c3ccccc3O)C2=O)cc1	-2.1	-0.8	11.4	0.0
CC(C)CC(c1nnnn1Cc1cccs1)N1CCN(c2nc3ccccc3s2)CC1 (stereo not given)	9.9*	9.6	10.5	-0.2
